Assay results taken from ChEMBL document CHEMBL4118021, “Studies of TAK1-centered polypharmacology with novel covalent TAK1 inhibitors” (Bioorg Med Chem, 2017).
The source made the active and inactive calls. The rule behind the calls is not given here.

Columns and labels:
[1] = molecular target: Wee1-like protein kinase (Homo sapiens) (UniProt P30291); test: Inhibition of Wee1 in human SKCO1 cells at 1 uM after 4 hrs using biotin labeled YIHSMSLVHMDIKPSNIFISR probe by mass-spectrometric analysis relative to control; type: cell-based
How it was run: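 Live SK-CO-1 cells treated 4 h at 1 μM (DMSO control); cells lysed and lysates labeled with lysine-reactive ATP/ADP-biotin probe (KiNativ); probe-labeled kinase peptides quantified by mass spectrometry; inhibition expressed as percent reduction in probe-dependent recovery versus DMSO-treated cells.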

[2] = molecular target: Mitogen-activated protein kinase 3 (Homo sapiens) (UniProt P27361); test: Inhibition of Erk1 in human SKCO1 cells at 1 uM after 4 hrs using biotin labeled DLKPSNLLINTTCDLK probe by mass-spectrometric analysis relative to control; type: cell-based
Mitogen-activated protein kinase 3 (Homo sapiens), sequence (P27361 whole entry): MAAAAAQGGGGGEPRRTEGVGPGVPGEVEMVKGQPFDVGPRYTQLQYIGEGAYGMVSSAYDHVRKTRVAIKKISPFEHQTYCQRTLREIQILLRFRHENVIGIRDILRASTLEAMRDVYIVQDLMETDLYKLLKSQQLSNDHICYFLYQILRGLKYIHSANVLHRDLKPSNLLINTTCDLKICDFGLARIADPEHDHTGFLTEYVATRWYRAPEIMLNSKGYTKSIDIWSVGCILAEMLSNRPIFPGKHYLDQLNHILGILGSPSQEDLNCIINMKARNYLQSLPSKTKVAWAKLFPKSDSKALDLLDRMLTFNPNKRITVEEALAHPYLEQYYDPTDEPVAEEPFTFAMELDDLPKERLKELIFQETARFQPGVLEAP

[3] = molecular target: Mitogen-activated protein kinase 1 (Homo sapiens) (UniProt P28482); test: Inhibition of Erk2 in human SKCO1 cells at 1 uM after 4 hrs using biotin labeled DLKPSNLLLNTTCDLK probe by mass-spectrometric analysis relative to control; type: cell-based
Mitogen-activated protein kinase 1 (Homo sapiens), sequence (P28482 whole entry, the tested form may be a part): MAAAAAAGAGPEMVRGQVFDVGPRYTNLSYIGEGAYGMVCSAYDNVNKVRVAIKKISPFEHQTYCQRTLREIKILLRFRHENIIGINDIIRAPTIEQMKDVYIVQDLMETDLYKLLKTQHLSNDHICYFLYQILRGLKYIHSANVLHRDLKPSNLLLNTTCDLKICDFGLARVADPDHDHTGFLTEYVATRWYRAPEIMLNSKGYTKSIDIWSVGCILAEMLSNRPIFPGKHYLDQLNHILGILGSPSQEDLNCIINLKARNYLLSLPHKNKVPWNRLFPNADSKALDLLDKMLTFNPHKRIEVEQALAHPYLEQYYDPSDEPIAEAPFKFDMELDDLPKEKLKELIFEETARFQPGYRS

[4] = molecular target: Tyrosine-protein kinase JAK1 (Homo sapiens) (UniProt P23458); test: Inhibition of JAK1 domain1 in human SKCO1 cells at 1 uM after 4 hrs using biotin labeled QLASALSYLEDKDLVHGNVCTKNLLLAR probe by mass-spectrometric analysis relative to control; type: cell-based
Tyrosine-protein kinase JAK1 (Homo sapiens), sequence (P23458 whole entry, the tested form may be a part): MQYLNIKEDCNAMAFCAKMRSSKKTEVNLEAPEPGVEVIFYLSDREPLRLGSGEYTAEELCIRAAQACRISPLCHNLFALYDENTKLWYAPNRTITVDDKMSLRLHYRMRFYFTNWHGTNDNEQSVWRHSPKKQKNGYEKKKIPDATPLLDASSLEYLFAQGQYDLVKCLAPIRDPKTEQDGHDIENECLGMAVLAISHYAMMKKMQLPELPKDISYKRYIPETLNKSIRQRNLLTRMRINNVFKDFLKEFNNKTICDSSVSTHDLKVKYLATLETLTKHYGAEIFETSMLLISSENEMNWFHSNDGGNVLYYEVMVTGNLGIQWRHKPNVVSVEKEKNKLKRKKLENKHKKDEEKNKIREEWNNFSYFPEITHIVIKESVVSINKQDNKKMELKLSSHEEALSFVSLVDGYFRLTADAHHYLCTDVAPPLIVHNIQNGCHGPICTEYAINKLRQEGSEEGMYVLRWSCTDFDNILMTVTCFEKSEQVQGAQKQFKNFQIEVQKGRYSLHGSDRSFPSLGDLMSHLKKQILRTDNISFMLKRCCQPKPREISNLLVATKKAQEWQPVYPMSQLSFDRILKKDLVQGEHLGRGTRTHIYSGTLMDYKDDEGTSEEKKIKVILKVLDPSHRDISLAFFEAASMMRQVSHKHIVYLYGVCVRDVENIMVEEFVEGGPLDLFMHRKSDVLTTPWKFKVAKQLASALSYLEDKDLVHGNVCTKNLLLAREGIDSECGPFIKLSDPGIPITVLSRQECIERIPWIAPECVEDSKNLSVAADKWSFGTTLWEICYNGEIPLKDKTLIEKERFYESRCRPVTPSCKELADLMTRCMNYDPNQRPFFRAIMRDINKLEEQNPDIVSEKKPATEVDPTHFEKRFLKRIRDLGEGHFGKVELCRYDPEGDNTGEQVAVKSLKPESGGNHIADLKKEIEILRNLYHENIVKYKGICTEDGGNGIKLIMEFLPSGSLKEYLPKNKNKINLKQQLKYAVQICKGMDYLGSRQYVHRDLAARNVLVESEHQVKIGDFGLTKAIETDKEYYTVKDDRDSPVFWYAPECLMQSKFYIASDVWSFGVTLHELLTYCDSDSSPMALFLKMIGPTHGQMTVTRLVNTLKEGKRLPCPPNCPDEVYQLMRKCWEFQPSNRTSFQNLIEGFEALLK

[5] = molecular target: Phosphatidylinositol 3-kinase catalytic subunit type 3 (Homo sapiens) (UniProt Q8NEB9); test: Inhibition of PIK3C3 in human SKCO1 cells at 1 uM after 4 hrs using biotin labeled TEDGGKYPVIFKHGDDLRQDQLILQIISLMDK probe by mass-spectrometric analysis relative to control; type: cell-based
[6] = molecular target: Serine/threonine-protein kinase A-Raf (Homo sapiens) (UniProt P10398); test: Inhibition of ARAF in human SKCO1 cells at 1 uM after 4 hrs using biotin labeled DLKSNNIFLHEGLTVK probe by mass-spectrometric analysis relative to control; type: cell-based
Serine/threonine-protein kinase A-Raf (Homo sapiens), sequence (P10398 whole entry): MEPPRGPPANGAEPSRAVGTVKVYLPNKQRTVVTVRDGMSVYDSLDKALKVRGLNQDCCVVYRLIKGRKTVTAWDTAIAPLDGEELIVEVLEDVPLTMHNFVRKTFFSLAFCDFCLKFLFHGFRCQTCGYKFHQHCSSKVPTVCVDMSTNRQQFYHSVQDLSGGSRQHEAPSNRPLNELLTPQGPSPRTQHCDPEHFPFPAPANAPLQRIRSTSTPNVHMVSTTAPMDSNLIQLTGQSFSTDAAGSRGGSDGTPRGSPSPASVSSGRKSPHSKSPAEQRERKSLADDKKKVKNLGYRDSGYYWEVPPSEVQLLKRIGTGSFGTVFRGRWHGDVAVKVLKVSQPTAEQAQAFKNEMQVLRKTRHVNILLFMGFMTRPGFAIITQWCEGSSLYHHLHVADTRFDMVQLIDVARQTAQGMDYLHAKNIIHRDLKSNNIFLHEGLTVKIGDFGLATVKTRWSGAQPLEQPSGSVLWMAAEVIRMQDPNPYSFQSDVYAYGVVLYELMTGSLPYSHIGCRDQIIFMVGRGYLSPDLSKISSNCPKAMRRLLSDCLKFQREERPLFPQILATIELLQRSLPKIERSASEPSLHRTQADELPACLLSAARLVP

[7] = molecular target: Mitogen-activated protein kinase 8 (Homo sapiens) (UniProt P45983); test: Inhibition of JNK1 in human SKCO1 cells at 1 uM after 4 hrs using biotin labeled DLKPSNIVVK probe by mass-spectrometric analysis relative to control; type: cell-based
Mitogen-activated protein kinase 8 (Homo sapiens), sequence (P45983 whole entry): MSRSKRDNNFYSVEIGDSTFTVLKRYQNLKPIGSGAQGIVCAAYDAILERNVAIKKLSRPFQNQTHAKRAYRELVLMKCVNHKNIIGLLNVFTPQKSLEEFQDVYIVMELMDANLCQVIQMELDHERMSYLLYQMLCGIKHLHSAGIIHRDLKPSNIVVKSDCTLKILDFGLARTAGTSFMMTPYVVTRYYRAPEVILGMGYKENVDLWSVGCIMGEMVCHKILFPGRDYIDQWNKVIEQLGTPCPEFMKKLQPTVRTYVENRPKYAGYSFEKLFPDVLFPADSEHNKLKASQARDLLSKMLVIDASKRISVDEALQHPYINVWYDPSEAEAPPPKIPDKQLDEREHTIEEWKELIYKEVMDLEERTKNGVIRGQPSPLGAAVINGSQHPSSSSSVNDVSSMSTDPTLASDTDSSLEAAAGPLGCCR

[8] = molecular target: Tyrosine-protein kinase FRK (Homo sapiens) (UniProt P42685); test: Inhibition of FRK in human SKCO1 cells at 1 uM after 4 hrs using biotin labeled HEIKLPVK probe by mass-spectrometric analysis relative to control; type: cell-based
Tyrosine-protein kinase FRK (Homo sapiens), sequence (P42685 whole entry): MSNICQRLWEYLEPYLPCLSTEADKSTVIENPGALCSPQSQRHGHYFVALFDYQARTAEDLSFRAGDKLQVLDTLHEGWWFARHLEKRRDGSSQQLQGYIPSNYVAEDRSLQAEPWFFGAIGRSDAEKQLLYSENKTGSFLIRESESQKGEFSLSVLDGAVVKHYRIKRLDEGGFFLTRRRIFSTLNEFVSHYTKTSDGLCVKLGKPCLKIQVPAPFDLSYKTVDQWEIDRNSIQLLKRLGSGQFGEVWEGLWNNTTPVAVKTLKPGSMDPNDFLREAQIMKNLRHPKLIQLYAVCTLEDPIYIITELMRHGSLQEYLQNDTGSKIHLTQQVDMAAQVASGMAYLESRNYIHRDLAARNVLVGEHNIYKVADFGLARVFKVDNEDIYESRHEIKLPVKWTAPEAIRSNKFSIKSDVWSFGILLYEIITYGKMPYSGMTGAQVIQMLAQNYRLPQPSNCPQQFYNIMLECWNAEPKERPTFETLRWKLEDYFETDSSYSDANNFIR

[9] = molecular target: Tyrosine-protein kinase SYK (Homo sapiens) (UniProt P43405); test: Inhibition of SYK in human SKCO1 cells at 1 uM after 4 hrs using biotin labeled ISDFGLSKALR probe by mass-spectrometric analysis relative to control; type: cell-based
How it was run: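 Live SK-CO-1 cells exposed to compound at 1 μM or DMSO for 4 h (KiNativ). Lysates then labeled with lysine-reactive ATP/ADP-biotin probe, and probe-labeled kinase peptides quantified by mass spectrometry. Percent inhibition of probe-dependent recovery calculated relative to DMSO-treated cells.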

[10] = molecular target: T1, Mitogen-activated protein kinase kinase kinase 7 (Homo sapiens) (UniProt O43318); details: 0.6 uM
T1 sequence (whole entry): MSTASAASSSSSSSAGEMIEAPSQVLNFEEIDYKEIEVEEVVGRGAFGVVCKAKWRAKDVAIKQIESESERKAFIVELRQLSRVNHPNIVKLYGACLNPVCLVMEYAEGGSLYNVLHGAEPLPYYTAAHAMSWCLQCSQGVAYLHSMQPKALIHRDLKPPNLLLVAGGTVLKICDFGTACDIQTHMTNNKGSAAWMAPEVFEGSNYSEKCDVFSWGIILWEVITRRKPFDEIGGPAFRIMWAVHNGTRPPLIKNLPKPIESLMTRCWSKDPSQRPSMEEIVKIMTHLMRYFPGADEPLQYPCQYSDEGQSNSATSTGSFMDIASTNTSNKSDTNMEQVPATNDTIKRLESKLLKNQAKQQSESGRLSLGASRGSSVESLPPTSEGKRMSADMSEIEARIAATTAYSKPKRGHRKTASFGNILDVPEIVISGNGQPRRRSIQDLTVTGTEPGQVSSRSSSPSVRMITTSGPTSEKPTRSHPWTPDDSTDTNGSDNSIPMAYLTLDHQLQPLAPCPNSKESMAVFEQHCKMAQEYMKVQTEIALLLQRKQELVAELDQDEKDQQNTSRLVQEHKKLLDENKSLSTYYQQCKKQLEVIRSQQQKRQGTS

[11] = molecular target: Serine/threonine-protein kinase Sgk3 (Homo sapiens) (UniProt Q96BR1); test: Inhibition of SGK3 in human SKCO1 cells at 1 uM after 4 hrs using biotin labeled FYAVKVLQK probe by mass-spectrometric analysis relative to control; type: cell-based
Serine/threonine-protein kinase Sgk3 (Homo sapiens), sequence (Q96BR1 whole entry): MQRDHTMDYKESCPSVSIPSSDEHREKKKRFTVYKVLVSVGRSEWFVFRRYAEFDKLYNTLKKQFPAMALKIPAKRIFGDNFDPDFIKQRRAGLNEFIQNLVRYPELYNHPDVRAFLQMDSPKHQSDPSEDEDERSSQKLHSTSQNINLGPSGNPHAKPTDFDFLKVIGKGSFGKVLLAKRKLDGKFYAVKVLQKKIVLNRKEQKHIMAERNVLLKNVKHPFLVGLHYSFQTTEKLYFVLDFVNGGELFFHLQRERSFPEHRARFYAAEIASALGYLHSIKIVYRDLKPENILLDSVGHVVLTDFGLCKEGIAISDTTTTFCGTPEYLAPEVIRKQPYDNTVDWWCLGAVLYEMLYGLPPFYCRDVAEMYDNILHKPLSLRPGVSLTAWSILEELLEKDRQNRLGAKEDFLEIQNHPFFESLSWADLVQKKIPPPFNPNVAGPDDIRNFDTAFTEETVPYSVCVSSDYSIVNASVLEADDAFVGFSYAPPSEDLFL

PANC-1 = test: Antiproliferative activity against human PANC1 cells harboring KRAS G12D mutant after 72 hrs by CellTiter-Glo assay; type: functional, cell-based; details: PANC-1, 72 h
[12] = Antiproliferative activity against human URMC6 cells harboring wild type KRAS after 72 hrs by CellTiter-Glo assay; type: functional, cell-based
[13] = molecular target: Mitogen-activated protein kinase 14 (Homo sapiens) (UniProt Q16539); test: Inhibition of p38a in human SKCO1 cells at 1 uM after 4 hrs using biotin labeled QELNKTIWEVPER probe by mass-spectrometric analysis relative to control; type: cell-based
Mitogen-activated protein kinase 14 (Homo sapiens), sequence (Q16539 whole entry): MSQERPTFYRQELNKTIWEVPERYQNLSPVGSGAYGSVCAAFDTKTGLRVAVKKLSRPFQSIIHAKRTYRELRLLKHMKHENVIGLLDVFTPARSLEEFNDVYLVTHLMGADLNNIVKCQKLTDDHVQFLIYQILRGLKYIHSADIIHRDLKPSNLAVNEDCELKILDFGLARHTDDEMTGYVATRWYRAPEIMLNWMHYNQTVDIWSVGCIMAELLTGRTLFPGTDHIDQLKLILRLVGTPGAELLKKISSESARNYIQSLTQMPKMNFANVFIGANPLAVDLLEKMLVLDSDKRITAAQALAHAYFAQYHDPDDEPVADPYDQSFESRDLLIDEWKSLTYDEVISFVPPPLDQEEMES
How it was run: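 Live SK-CO-1 cells were treated at 1 μM for 4 h alongside DMSO controls, then lysed. Lysates were labelled with a lysine-reactive ATP or ADP-biotin probe, and probe-dependent peptide recovery was quantified by mass spectrometry. Inhibition (%) is relative to DMSO-treated cells.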

SK-CO-1 = test: Antiproliferative activity against human SKCO1 cells harboring KRAS G12V mutant after 72 hrs by CellTiter-Glo assay; type: functional, cell-based; details: SK-CO-1, 72 h
[14] = molecular target: Cyclin-dependent kinase 5 (Homo sapiens) (UniProt Q00535); test: Inhibition of CDK5 in human SKCO1 cells at 1 uM after 4 hrs using biotin labeled DLKPQNLLINR probe by mass-spectrometric analysis relative to control; type: cell-based
Cyclin-dependent kinase 5 (Homo sapiens), sequence (Q00535 whole entry, looked up): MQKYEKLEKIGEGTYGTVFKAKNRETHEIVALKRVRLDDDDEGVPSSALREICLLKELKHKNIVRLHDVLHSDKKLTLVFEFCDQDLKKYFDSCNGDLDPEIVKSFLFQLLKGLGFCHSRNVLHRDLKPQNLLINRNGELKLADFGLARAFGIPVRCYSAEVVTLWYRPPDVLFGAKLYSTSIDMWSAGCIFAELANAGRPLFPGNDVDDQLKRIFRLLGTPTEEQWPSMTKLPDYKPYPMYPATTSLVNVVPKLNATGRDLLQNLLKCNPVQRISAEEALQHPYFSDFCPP

[15] = molecular target: T2, Dual specificity mitogen-activated protein kinase kinase 3 (Homo sapiens) (UniProt P46734); test: Inhibition of MAP2K3 in human SKCO1 cells at 1 uM after 4 hrs using biotin labeled DVKPSNVLINK probe by mass-spectrometric analysis relative to control; type: cell-based
T2 sequence (whole entry): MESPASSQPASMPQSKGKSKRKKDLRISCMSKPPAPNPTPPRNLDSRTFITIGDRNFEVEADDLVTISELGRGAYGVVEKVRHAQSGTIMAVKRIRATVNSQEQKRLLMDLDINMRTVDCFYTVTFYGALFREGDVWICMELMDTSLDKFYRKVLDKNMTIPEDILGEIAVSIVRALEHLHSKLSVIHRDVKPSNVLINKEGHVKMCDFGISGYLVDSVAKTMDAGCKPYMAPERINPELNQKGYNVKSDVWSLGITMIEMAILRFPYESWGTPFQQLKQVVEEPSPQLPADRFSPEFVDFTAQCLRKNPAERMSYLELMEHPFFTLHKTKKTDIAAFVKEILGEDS

SMILES	inhibition [1] [%]	inhibition [2] [%]	inhibition [3] [%]	inhibition [4] [%]	inhibition [5] [%]	inhibition [6] [%]	inhibition [7] [%]	inhibition [8] [%]	inhibition [9] [%]	inhibition [10]	inhibition [11] [%]	IC50 (PANC-1) [nM]	IC50 [12] [nM]	inhibition [13] [%]	IC50 (SK-CO-1) [nM]	inhibition [14] [%]	inhibition [15] [%]
C=CC(=O)Nc1ccccc1Nc1nc(Nc2ccc(N3CCN(C)CC3)cc2)ncc1Cl	79	5.2	42.6	64.7	21.1	57	70	39.2	-1.2	Active	-2.7						
COc1cc(O)c2c(c1)/C=C/C[C@H](O)[C@H](O)C(=O)/C=C\C[C@H](C)OC2=O	3			21.6	15.1	85.5		-9.6		Active	-1.4	2500	1450	10.2	250	2.1	33.5
C=CC(=O)Nc1ccccc1Oc1nc(Nc2cnn(CCOC)c2)ncc1Cl		42.7	55.7				0.8		-0.4			5610	2620	12.7	318	4.2	10.9
